This is an account of results in ChEMBL document CHEMBL4513216, “Probing the Open Global Health Chemical Diversity Library for Multistage-Active Starting Points for Next-Generation Antimalarials” (ACS Infect Dis, 2020).

A short description of this data set: Toxicity liver stage against HepG2, at 10uM. The data set is classed as cell-based. Also on record: test concentration 10 uM, cell line HepG2-A16-CD81EGFP. The settings on record: human, HepG2-A16-CD81EGFP cells; read-out: INHIBITION
The essentials: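 Uninfected HepG2-A16-CD81EGFP cells, 3 × 10^3 per well, 1536-well, plated on prespotted compound at 10 μM final, parasite-free screening media added to match infected plates; puromycin 10 μM positive, DMSO 0.5% negative; run in parallel with 48 h PbLuc assay at 37 °C, 5% CO2; viability by CellTiter-Glo luminescence, normalized to controls.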
For `COc1ccc(Cl)cc1NCC(=O)NCCNc1cnccn1`, the cytotoxicity at 10 µM was -11.4%.

As to `COc1ccccc1CN1CC(OC)CN(C(=O)CC(C)C)CC1=O` (configuration not stated), the cytotoxicity at 10 µM was -3.3%.

Regarding `COc1cccc(OC)c1C(=O)N1CC(=O)N(C2CCC2)CC(O)C1` (configuration not stated), the cytotoxicity at 10 µM was -5.59%.

For the compound `COc1cc2nc(C)n(CC(=O)NCCO)c(=O)c2cc1OC`, the cytotoxicity at 10 µM is -8.12%.

As for `CN(C)CCCNC(=O)c1cc(Cl)ccc1Cl`, the cytotoxicity at 10 µM was -6.56%.

In the case of `CC(CO)NC(=O)c1ccc2[nH]/c(=N\S(C)(=O)=O)sc2c1` (configuration not stated), the cytotoxicity at 10 µM is -3.24%.

As to `CCOC(=O)N1CCN(C(=O)c2snnc2-c2ccc(OC)cc2)CC1`, the cytotoxicity at 10 µM was determined as 3.56%.

`CC(=O)c1c(C)nn(S(=O)(=O)c2ccc(C)c(C)c2)c1C`: the cytotoxicity at 10 µM is -8.46%.

Turning to `CCCc1noc(C2CCN(S(=O)(=O)c3cccs3)CC2)n1`, the cytotoxicity at 10 µM came to 1.5%.

In the case of `CCn1nccc1CNC(=O)C(C)n1cc2c(n1)c(C)nn2C` (configuration not stated), the cytotoxicity at 10 µM came out at 5.32%.

For `Cc1nccn1-c1ccc(NS(=O)(=O)c2cnn(C)c2)cn1`, the cytotoxicity at 10 µM was -6.38%.

In the case of `CC1(C)CN(C(=O)Nc2cc(C(F)(F)F)c[nH]c2=O)CCO1`, the cytotoxicity at 10 µM was determined as 5.12%.

For the compound `COC(=O)c1cccc(CNC(=O)CCC(F)(F)F)c1`, the cytotoxicity at 10 µM was found to be 11.6%.

For the compound `CCn1cnnc1CNC(=O)N(C)Cc1c(F)cccc1Cl`, the cytotoxicity at 10 µM was -5.56%.

Turning to `CC(C)NC(=O)CN1CCC2(CC1)OCCO2`, the cytotoxicity at 10 µM is -8.67%.

On to `CCCNC(=O)CCNC(=O)c1ccccc1N1CCOCC1`, for which the cytotoxicity at 10 µM amounted to 0.321%.

Consider `Cc1noc(C)c1CNC(=O)N1CCC(OCC2CC2)CC1`, for which the cytotoxicity at 10 µM is -11%.

As for `O=S(=O)(c1cccnc1)N1CCCC1COc1ccccc1` (configuration not stated), the cytotoxicity at 10 µM is -9.32%.

For `CC(C)C1CN(S(=O)(=O)Cc2cccc(C#N)c2)CCS1` (configuration not stated), the cytotoxicity at 10 µM came out at 2.66%.

With `N#Cc1ccc(NCCC2CCN(CC(F)(F)F)CC2)nc1`, the cytotoxicity at 10 µM was 5.92%.

As to `CNC(=O)NC(=O)CNC(CC(F)(F)F)c1ccc(F)cc1` (configuration not stated), the cytotoxicity at 10 µM was found to be 7.69%.

As for `CC(C)(C(=O)O)S(=O)(=O)c1ccc(Br)cc1`, the cytotoxicity at 10 µM was found to be 4.67%.

With `Cc1ccc(N2CCCC(N3CCC(CO)CC3)C2=O)cc1` (configuration not stated), the cytotoxicity at 10 µM stood at 0.473%.

Take `O=C(NCc1ccc(Br)c(F)c1)Nc1cn[nH]c1`: the cytotoxicity at 10 µM is -6.62%.

For the compound `Cc1nc(C(C)(C)NC(=O)Nc2ccccc2)no1`, the cytotoxicity at 10 µM was -1.48%.

For the compound `Cc1cc(N2CCN(CC(=O)N(C)C)CC2)nc(-c2ccncc2)n1`, the cytotoxicity at 10 µM was -3.96%.

Turning to `Fc1cnc(N2CCC3(CCCN(c4nncs4)C3)C2)nc1` (configuration not stated), the cytotoxicity at 10 µM stood at 2.15%.

Take `CN(C)C(=O)[C@H]1C[C@@H]2CCN(Cc3ccncc3)C[C@H]2O1`: the cytotoxicity at 10 µM turned out to be 0.866%.

Consider `O=C(c1cn2ccsc2n1)N1CCN(CC2CC2)[C@@H]2CS(=O)(=O)C[C@@H]21`, for which the cytotoxicity at 10 µM was -2.82%.

`CN1CCN(Cc2ccccc2Oc2cncc(C(N)=O)n2)CC1`: the cytotoxicity at 10 µM is -4.89%.

For `CSc1ccccc1CN1CCn2nc(CNC(=O)N(C)C)cc2C1`, the cytotoxicity at 10 µM came to 19.5%.

Consider `CCCc1cnc(C)nc1NC(C)Cc1cnccn1` (configuration not stated), for which the cytotoxicity at 10 µM was -7.96%.

As to `CCC(C(=O)N1CCS(=O)(=O)CC1)n1cccn1` (configuration not stated), the cytotoxicity at 10 µM was 1.28%.

As for `Cc1ccccc1-n1cc(CNC(=O)CC2C(=O)NCCN2C)cn1` (configuration not stated), the cytotoxicity at 10 µM was found to be 2.4%.

In the case of `COc1ccc(C(=O)N2CC[C@@H](N3CCC(O)CC3)[C@H](O)C2)cc1C`, the cytotoxicity at 10 µM is -8.1%.

Turning to `N[C@@H]1c2ccccc2C2(CCN(C(=O)c3ccc(=O)[nH]c3)CC2)[C@H]1O`, the cytotoxicity at 10 µM amounted to 3.27%.

For the compound `CN(CC1CCCCO1)c1ncnc2cc(F)ccc12` (configuration not stated), the cytotoxicity at 10 µM was -2.15%.

For `O=C(CCN1CCCC(CO)(CC2CC2)C1)NCc1cccc(Cl)c1` (configuration not stated), the cytotoxicity at 10 µM was -1.07%.

Turning to `COC(=O)c1ccc(NC(=O)CNCc2ccco2)cc1`, the cytotoxicity at 10 µM is -12%.

On to `COc1cccn(Cc2nnc(-c3cccc(F)c3)o2)c1=O`, for which the cytotoxicity at 10 µM was 2%.

Turning to `COCCC(=O)N1CCCC(CCc2ccc(F)c(F)c2)C1` (configuration not stated), the cytotoxicity at 10 µM was -2.59%.

With `FC(F)(F)C1CN(Cc2cccc(-c3ccccn3)c2)CCO1` (configuration not stated), the cytotoxicity at 10 µM was -7.73%.

Consider `C=C(C)COc1ccccc1C(=O)N(C)C(C)c1c(C)n[nH]c1C` (configuration not stated), for which the cytotoxicity at 10 µM was 3.23%.

Regarding `Fc1ccc(C(CNc2ccncn2)N2CCCCC2)cc1` (configuration not stated), the cytotoxicity at 10 µM was -1.88%.

Turning to `COC(=O)c1ccc2ccn(CC3CCNC3)c(=O)c2c1` (configuration not stated), the cytotoxicity at 10 µM is -28%.

For the compound `CC(C)C(C(=O)N1CCN(c2nccs2)CC1)n1cncn1` (configuration not stated), the cytotoxicity at 10 µM is -4.35%.

For `COc1ccccc1CC(=O)N1CCCC(CNS(C)(=O)=O)C1` (configuration not stated), the cytotoxicity at 10 µM worked out at 0.691%.

In the case of `Cc1cc(C(=O)NCc2ccnc(N3CCOCC3)c2)c(C)s1`, the cytotoxicity at 10 µM is -0.426%.

For the compound `Cc1nc(CN2CCN(C(C)c3nc(C4CC4)no3)CC2)oc1C` (configuration not stated), the cytotoxicity at 10 µM was -5.95%.

As to `Cc1nc(C2CCCN2CCC(=O)N2CCc3ccccc32)no1` (configuration not stated), the cytotoxicity at 10 µM was -1.07%.

As for `Cn1cc(C2CCCN2C(=O)CCc2cnn(-c3ccccc3)c2)cn1` (configuration not stated), the cytotoxicity at 10 µM was -6.88%.

`CN(C)c1cc2c(nn1)CCN(C(=O)C1CCCc3ccccc31)C2` (configuration not stated): the cytotoxicity at 10 µM was -8.57%.

In the case of `Fc1ccc(-c2nc(CN3CCCC3Cn3cncn3)co2)cc1` (configuration not stated), the cytotoxicity at 10 µM is -8.28%.

As for `CCOCC(O)CN1CCN(C(=O)c2ccc(N(C)C)nn2)CC1` (configuration not stated), the cytotoxicity at 10 µM was -13.1%.

Regarding `O=C(NCCN1CCCCCC1)c1n[nH]c(=O)c2ccccc12`, the cytotoxicity at 10 µM was -9.86%.

With `CCc1nc(CN(C)C2CCN(CC(F)(F)F)C2)no1` (configuration not stated), the cytotoxicity at 10 µM was -16.8%.

Take `Cc1ccc(CNC(=O)CN2CCOC(Cn3cncn3)C2)s1` (configuration not stated): the cytotoxicity at 10 µM was -8.45%.

For `Cc1nc(C)n(CC2CCCN(CCOc3ccccc3F)C2)n1` (configuration not stated), the cytotoxicity at 10 µM is -18.5%.

Regarding `CCn1ncc2c1CCCC2NCc1ccc2c(c1)CCO2` (configuration not stated), the cytotoxicity at 10 µM was -4.47%.

With `Cc1cccc(C2(C(=O)NCC3CCN(CC(F)(F)F)C3)CCC2)c1` (configuration not stated), the cytotoxicity at 10 µM was -11.5%.

In the case of `CCc1cccc(N2CCC(NC(=O)CCNC(N)=O)CC2)c1`, the cytotoxicity at 10 µM is -12.5%.

`COc1cccc(CCC(=O)N2CCCC(c3nncn3C)C2)c1` (configuration not stated): the cytotoxicity at 10 µM is -20.1%.

As for `CC(Cn1cccn1)NC(=O)N1CCN(Cc2ccsc2)CC1` (configuration not stated), the cytotoxicity at 10 µM is -11.6%.

As for `CCc1nc(C)c(C(=O)NCCNc2cnccn2)s1`, the cytotoxicity at 10 µM is -4.64%.

Turning to `Cn1cc(CN2CCCN(C(=O)c3ccc4c(c3)COC4)CC2)cn1`, the cytotoxicity at 10 µM was -4.27%.

With `O=C(Cc1ccc(F)cc1)N1CCN(CC(O)C2CC2)CC1` (configuration not stated), the cytotoxicity at 10 µM is -15.2%.

Consider `Cn1cncc1CN1CCC2(CC1)COCCN(S(C)(=O)=O)C2`, for which the cytotoxicity at 10 µM was 4.73%.

`Cn1ncc2c1CCCC2NCc1cccc(F)c1` (configuration not stated): the cytotoxicity at 10 µM was -15.6%.

Take `Fc1cnc(N2CCCn3cnc(COc4cccnc4)c3C2)nc1`: the cytotoxicity at 10 µM was 1.42%.

Consider `CN(C)C(=O)COCc1cncc2c1CCN(C1CCOCC1)C2`, for which the cytotoxicity at 10 µM came out at 9.66%.

Regarding `CN(Cc1cccnc1)[C@@H]1CN(CC2CC2)[C@@H]2CCCO[C@H]12`, the cytotoxicity at 10 µM is -1.48%.

In the case of `Nc1cc(C(=O)N2C[C@@H]3CC[C@H]2CN(Cc2cccnc2)C3)ccn1`, the cytotoxicity at 10 µM came to 0.624%.
